core dimer inh: blocks dimerization of HCV core protein; inhibition, % at 5 µM; TR-FRET GST/Flag-core106 dimerization, 1536-well; 300,000 tested, 0.33% active;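 active = inhibition above the mean of all tested compounds plus 3 SD, set per screening campaign, cut at about 45% in these data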
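Test system: GST/Flag-tagged HCV core106 proteins; Medium: KF-containing HEPES buffer, pH 7.45, DTT, CHAPS, BSA; Times: compound-protein-antibody incubation 4 h at 22.5 °C; Detection: TR-FRET 671 and 617 nm emission; Benchmarks: wells lacking GST-core106 and wells with excess unlabelled core106.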
MBD2 inh: MBD2-methylated oligo binding inhibition | Q9UBB5 | TR-FRET, MBD2 binding to methylated oligonucleotide | inhibition, % at 4.4 µM | 370,000 tested, 0.31% active | AID 686964; in the data active = inhibition above about 13%
LEDGF integ inh: blocks HIV-1 LEDGF/p75-dependent DNA integration; TR-FRET IN-LEDGF/p75 DNA integration, Eu/Cy5; AID 743269; inhibition, % at 3.7 µM; 370,000 tested, 0.64% active;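 active = inhibition above the screen-wide mean plus 3 SD, cut at about 13% in these data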;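 also: signal is the Cy5 over europium emission ratio at 671 and 618 nm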
UHRF1 binding: UHRF1 methyl-DNA binding inhibition; Q96T88; UHRF1 binding to methylated oligo, TR-FRET; inhibition, % at 4.4 µM; 370,000 tested, 0.75% active; AID 687016; in the data active = inhibition above about 21%;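 also: UHRF1 SRA domain binding a hemimethylated CpG hairpin DNA probe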
Target sequence (Q96T88 whole entry, looked up, the tested form may be a part): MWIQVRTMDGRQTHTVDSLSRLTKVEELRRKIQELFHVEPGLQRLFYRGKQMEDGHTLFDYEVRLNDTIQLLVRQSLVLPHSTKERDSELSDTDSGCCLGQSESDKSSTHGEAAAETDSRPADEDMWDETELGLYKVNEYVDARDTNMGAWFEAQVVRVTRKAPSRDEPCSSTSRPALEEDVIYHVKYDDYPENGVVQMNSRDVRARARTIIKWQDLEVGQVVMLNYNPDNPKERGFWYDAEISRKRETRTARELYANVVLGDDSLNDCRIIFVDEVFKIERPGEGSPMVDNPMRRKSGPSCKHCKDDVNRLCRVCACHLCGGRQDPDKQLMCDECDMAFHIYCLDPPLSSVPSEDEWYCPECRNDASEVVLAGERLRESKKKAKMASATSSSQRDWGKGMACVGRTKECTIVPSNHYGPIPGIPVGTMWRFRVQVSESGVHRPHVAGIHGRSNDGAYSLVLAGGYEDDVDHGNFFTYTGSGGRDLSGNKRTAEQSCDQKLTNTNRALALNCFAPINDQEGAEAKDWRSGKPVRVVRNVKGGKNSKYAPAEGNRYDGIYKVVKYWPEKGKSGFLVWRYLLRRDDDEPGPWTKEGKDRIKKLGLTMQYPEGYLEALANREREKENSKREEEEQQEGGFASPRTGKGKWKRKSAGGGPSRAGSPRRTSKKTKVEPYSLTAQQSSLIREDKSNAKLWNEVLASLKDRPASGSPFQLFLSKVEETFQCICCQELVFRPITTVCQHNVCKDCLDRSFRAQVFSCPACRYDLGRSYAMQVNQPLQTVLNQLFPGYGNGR
TDP2 inh: blocks human TDP2 phosphodiesterase activity; O95551; recombinant TDP2, T5PNP hydrolysis, p-nitrophenol absorbance 415 nm; inhibition, % at 12.8 µM; 370,000 tested, 0.34% active; AID 720702;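 active = inhibition above the mean of all tested compounds plus 3 SD, set per campaign, cut at about 25% in these data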
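Read-out basis: percent inhibition. System: recombinant human TDP2. Buffer or medium: Mg2+-containing Tris-HCl buffer, pH 7.5. Repeats: single replicate. Timing: reaction 2 h, 37 °C. Benchmarks: high control without enzyme, low control DMSO plus TDP2. Probe or stimulus: 5 mM T5PNP. Doses: 12.8 µM only. Measured by: epi absorbance of p-nitrophenol freed from T5PNP by hydrolysis.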
Large screens that a line does not name were inactive. Only some compounds are listed: those with a hit (about 1.8% of all), similar ones and a draw of the others.

NC(=O)C1CCN(c2nc(-c3ccc4c(c3)OCCCO4)cs2)CC1	none (no result: core dimer inh)
O=C(CSc1nnc(SCc2ccc(Cl)cc2)s1)N1CCN(C(=O)c2ccco2)CC1	none
Cc1ccc(S(=O)(=O)N(C)C)cc1NC(=O)COC(=O)/C=C/c1ccc(F)cc1	UHRF1 binding 34.5
Cc1ccccc1Nc1nnc(SCc2cc(=O)n3ccsc3n2)s1	none
Cc1cc(NS(=O)(=O)c2ccc(NC(=O)CSc3nc4ncc(Br)cc4[nH]3)cc2)nc(C)n1	UHRF1 binding 39
COc1ccc(CCNCCC(=O)Nc2c(C)cc(C)cc2C)cc1OC	none
COc1ccccc1NC(=O)CN1CCN(C(=O)c2ccco2)CC1	UHRF1 binding 27
CCCCC1=CC2=C(c3ccco3)C(=O)C(C)(OC(=O)c3ccc(OC)cc3)C(=O)C2=CN1c1ccc(OC)cc1 (configuration not stated)	core dimer inh 58
CC1=NN(c2ccccc2)C(=O)C1=Cc1ccccc1	TDP2 inh 72.9 (no result: core dimer inh)
CCCCC1=CC2=C(c3ccco3)C(=O)C(C)(OC(=O)c3ccc(OC)cc3)C(=O)C2=CN1C1CCCC1 (configuration not stated)	core dimer inh 59 (no result: MBD2 inh, LEDGF integ inh, UHRF1 binding, TDP2 inh)
CC1(C)CC(=O)C=C(Nc2ccccc2NC(=O)c2cc(F)ccc2F)C1	none (no result: core dimer inh)
COc1ccc(CCC(=O)Nc2ccc(N3CCOCC3)cc2)cc1	UHRF1 binding 31
CCCCCN1CCCCC(NC(=O)c2ccc3ccccc3c2)C1=O (configuration not stated)	none (no result: core dimer inh)
COC(=O)CSc1nnc(-c2n[nH]c3c2CCC3)n1N	none (no result: core dimer inh)
COc1ccc(NC(=O)c2c[nH]n3c(=O)cc(C4CCN(C(=O)OC(C)(C)C)CC4)nc23)cc1Cl	UHRF1 binding 39.0
Cc1n[nH]c(=S)n(NC(=O)CC(=O)Nn2c(=S)[nH]nc(C)c2=O)c1=O	none
C[C@H](CS)C(=O)N1CCC[C@H]1C(=O)O	LEDGF integ inh 84
CCC(=O)Nc1ccc(N2CCOCC2)c(S(=O)(=O)Nc2ccc(OC)cc2)c1	none
COc1ccc(N2CC(O)=C(c3nc4ccccc4s3)C2=N)cc1	none
COc1ccc(CCNCC(=O)Nc2c(C)cc(C)cc2C)cc1OC	UHRF1 binding 20.8
COc1ccc(C(c2ccc(OC)cc2)N2CCN(C(=O)c3noc(C)c3[N+](=O)[O-])CC2)cc1	none (no result: core dimer inh)
CS(=O)(=O)N1CCC[C@]2(CC[C@H](CCC#N)O2)C1	none (no result: core dimer inh)
O=[N+]([O-])c1ccc(Sc2ncccn2)c([N+](=O)[O-])c1	none
O=C(Nc1ccc2c(c1)OCO2)O[C@@H]1CC[C@@]23CCCN2C(=O)CCC[C@H]3C1	none (no result: core dimer inh)
CCCCCCCCN1CCS(=O)(=O)N(Cc2ccccc2)C(C(=O)OC)C1 (configuration not stated)	none (no result: core dimer inh)
O=Cc1cn(CC(=O)Nc2ccc3c(c2)OCO3)c2ccccc12	UHRF1 binding 35.3
COc1cccc(CO[C@H]2C=C[C@@H](c3ccccc3)O[C@@H]2CO)c1	none (no result: core dimer inh)
O=C1NC(=O)/C(=C/c2cc3c(cc2Br)OCO3)S1	none
Cc1ccc([N+](=O)[O-])cc1NC(=O)/C=C/C(=O)O	UHRF1 binding 40.2
COC(=O)C1SCC2C(=O)N(Cc3ccc(F)cc3)CC(=O)N21 (configuration not stated)	UHRF1 binding 21.5
O=C(COC(=O)c1ccc(Br)o1)Nc1nc2ccccc2s1	none
CCOP(=O)(OCC)C(NC(=O)Nc1ccccc1)C(N)=O (configuration not stated)	none
COc1ccc(OC)c(S(=O)(=O)n2c(CN3CCOCC3)nc3ccccc32)c1	none (no result: core dimer inh)
COc1ccccc1OCCSc1nc2ccccc2n1CCC(=O)O	UHRF1 binding 34
CCOc1cc(OCC)cc(C(=O)N2CCC[C@@H]2C(=O)N2CCC[C@@H]2C(=O)NCc2cccc(OC)c2)c1	none (no result: core dimer inh)
CC1(C)CC(=O)C2=C(C1)N(CC1CCCO1)C(=O)C2(O)C(F)(F)F (configuration not stated)	none
O=C(c1ccc2nc(-c3ccco3)c(-c3ccco3)nc2c1)N1CCN(c2ncccn2)CC1	core dimer inh 62.5, LEDGF integ inh 34.0
CC1=NN(C(C#N)c2ccccc2O)C(C)(C)C1 (configuration not stated)	UHRF1 binding 30
COC(=O)c1ccc(CSc2ncnc3c2sc2nc(N4CCOCC4)c4c(c23)CCCC4)o1	core dimer inh 66.2
O=C(COC(=O)c1ccc([N+](=O)[O-])o1)Nc1nc2ccccc2s1	UHRF1 binding 29
Cc1ccc(S(=O)(=O)N2C[C@H]3N(C(=O)OC(C)C)N(C(=O)OC(C)C)C[C@H](OC(=O)NCc4ccccc4F)[C@@]3(O)C2)cc1	UHRF1 binding 22 (no result: core dimer inh)
COc1ccc(S(=O)(=O)N2CCOCC2)cc1NC(=O)c1cccc(-n2cccc2)c1	core dimer inh 65
COc1cccc(NC(=O)CN(C)C(=O)CNC(=O)c2sc3ccccc3c2Cl)c1	UHRF1 binding 21 (no result: core dimer inh)
COc1ccc(NC(=O)OCCN2CCCC23CCC(c2ccccc2)CC3)cc1 (configuration not stated)	none (no result: core dimer inh)
Cc1nn(-c2ccccc2)c(C)c1/C=N/NC(=O)CSc1nc2ccccc2c(=O)n1-c1ccc(Br)cc1	core dimer inh 58.9
CCOc1ccc2c(c1)[nH]c(=S)n2C	UHRF1 binding 38.7
CCN(C[C@H]1[C@@H](c2ccc(C3=CCCC3)cc2)[C@H](CO)N1Cc1ccccn1)S(=O)(=O)c1ccccc1[N+](=O)[O-]	none (no result: core dimer inh)
[C-]#[N+][C@]12C(=O)[C@H](C=C(Cl)[C@@]1(C)C=C)C(C)(C)[C@H]1C(=O)N(C)c3cccc2c31	none (no result: core dimer inh)
CN(C(=O)CNC(=O)c1ccccc1OCC(=O)Nc1ccc(Br)cc1)c1ccccc1	none (no result: core dimer inh)
COc1ccccc1NS(=O)(=O)c1cccc(NC(=O)c2sc3ccccc3c2Cl)c1	UHRF1 binding 26
CNC(=O)CN(c1cc(C)ccc1OC)S(=O)(=O)c1ccc(C)cc1	UHRF1 binding 41.5
CN(C)S(=O)(=O)c1ccc(NC(=O)Cc2ccc(S(=O)(=O)N3CCOCC3)s2)cc1	core dimer inh 49
Cc1noc(C)c1C(=O)N1CCC(n2nnc3ncccc32)CC1	none (no result: core dimer inh)
COc1ccc2c(c1)O/C(=C\c1ccco1)C2=O	none
O=C(Nc1ccccc1Cl)c1ccn[nH]1	none
Cn1cc(/C=C2\SC(=O)N(c3ccccc3)C2=O)c2ccccc21	none
CC(C)Cc1nnc(NC(=O)CCc2c[nH]c3ccccc23)s1	UHRF1 binding 25
COc1ccc(C(=O)NC2CC2)cc1OC1CCN(Cc2ccc(F)cc2Cl)CC1	UHRF1 binding 29.3
O=C(CSc1nnc(-c2ccccc2)n1-c1ccc(Cl)cc1)Nc1ccccc1-c1ccccc1	none (no result: core dimer inh)
CN1CCN(S(=O)(=O)c2ccc(NC(=O)COc3ccccc3)cc2)CC1	none
CCS(=O)(=O)c1nc(S(=O)(=O)c2ccc(Cl)cc2)c(NCCCN2CCOCC2)s1	none

Screens deposited in PubChem by The Scripps Research Institute Molecular Screening Center.
